Results reported in ChEMBL document CHEMBL1811805, “Molecular factors governing inhibition of arylimidamides against Leishmania: conservative computational modeling to improve chemotherapies” (Bioorg Med Chem, 2011).

Tests used:
[1] = tested on: Leishmania donovani; assay: Antileishmanial activity against Leishmania donovani axenic amastigotes after 3 days by tetrazolium dye based spectrophotometric analysis at pH 5.5; assay type: functional, organism-based; conditions: 72 h
Outline: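 Ld1s axenic amastigote-like L. donovani grown in potassium-based medium, pH 5.5, 37 °C; exposed to compounds for three days; tetrazolium dye added and read spectrophotometrically. IC50 (μM) averaged with standard errors, n ≥ 3.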

[2] = tested on: Leishmania amazonensis; assay: Antileishmanial activity against beta-lactamase transfected Leishmania amazonensis promastigotes infected in macrophages after 72 hrs by spectrophotometric analysis; assay type: functional, organism-based
Outline: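 Macrophages plated and adhered overnight; infected with β-lactamase-transfected L. amazonensis promastigotes (MOI 5:1) overnight; compounds added for 72 hours at 34 °C; nitrocefin in lysis buffer added for 3 to 5 hours further; absorbance read at 490 nm. IC50 (μM) averaged with standard errors, n ≥ 3.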

Row | SMILES | IC50 [1] | IC50 [2]
1 | N/C(=N\c1ccc(-c2ccc(-c3ccc(/N=C(\N)c4ccccn4)cc3OC3CCNCC3)o2)c(OC2CCNCC2)c1)c1ccccn1 | 59000 nM | > 10000 nM
2 | Cc1cccc(C(=N)Nc2ccc(-c3ccc(-c4ccc(NC(=N)c5cccc(C)n5)cc4C)o3)c(C)c2)n1 | > 50000 nM | 3100 nM
3 | N=C(Nc1ccc(-c2ccc(-c3ccc(NC(=N)c4ccccn4)cc3F)o2)c(F)c1)c1ccccn1 | 4200 nM | 1400 nM
4 | N=C(Nc1ccc(-c2ccc(-c3ccc(NC(=N)c4c[nH]cn4)cc3OC3CCCC3)o2)c(OC2CCCC2)c1)c1c[nH]cn1 | 14000 nM | > 10000 nM
5 | COC(=O)[C@H](N)CCOc1cc(NC(=N)c2ccccn2)ccc1-c1ccc(-c2ccc(NC(=N)c3ccccn3)cc2OCC[C@H](N)C(=O)OC)s1 | > 100000 nM | 5500 nM
6 | N=C(Nc1ccc(-c2ccc(-c3ccc(NC(=N)c4ccccn4)cc3OCc3ccccc3)o2)c(OCc2ccccc2)c1)c1ccccn1 | 4500 nM | 510 nM
7 | Cc1c(-c2ccc(NC(=N)c3ccccn3)cc2)oc(-c2ccc(NC(=N)c3ccccn3)cc2)c1C | 370 nM | 110 nM
8 | N=C(Nc1ccc(-c2ccc(-c3ccc(NC(=N)c4ccccn4)nc3)o2)cn1)c1ccccn1 | > 50000 nM | > 10000 nM
9 | N=C(Nc1ccc(-c2ccc(-c3ccc(NC(=N)c4ccccn4)cc3OC3CCCC3)o2)c(OC2CCCC2)c1)c1ccccn1 | 1400 nM | 170 nM
10 | N=C(Nc1ccc(-c2ccc(-c3ccc(NC(=N)c4ncccn4)cc3OC3CCCC3)o2)c(OC2CCCC2)c1)c1ncccn1 | 1500 nM | 210 nM
11 | N=C(Nc1cnc(-c2ccc(-c3cnc(NC(=N)c4ccccn4)cn3)o2)cn1)c1ccccn1 | > 100000 nM | > 10000 nM
12 | N=C(Nc1ncc(-c2ccc(-c3cnc(NC(=N)c4ccccn4)nc3)o2)cn1)c1ccccn1 | > 100000 nM | > 10000 nM
13 | N=C(Nc1ccc(-c2ccc(-c3ccc(NC(=N)c4ccccn4)cc3OCC(F)(F)F)o2)c(OCC(F)(F)F)c1)c1ccccn1 | 1100 nM | 250 nM

More lines, now with the values ahead:

Row | IC50 [1] | IC50 [2] | SMILES
14 | 5800 nM | 740 nM | CC(C)Oc1cc(NC(=N)c2ccn(C)n2)ccc1-c1ccc(-c2ccc(NC(=N)c3ccn(C)n3)cc2OC(C)C)o1
15 | 1000 nM | 370 nM | CC(C)Oc1cc(NC(=N)c2ncc[nH]2)ccc1-c1ccc(-c2ccc(NC(=N)c3ncc[nH]3)cc2OC(C)C)o1
16 | 5600 nM | > 10000 nM | CC(C)Oc1cc(NC(=N)c2ccc(Cl)cn2)ccc1-c1ccc(-c2ccc(NC(=N)c3ccc(Cl)cn3)cc2OC(C)C)o1
17 | 1500 nM | 960 nM | N=C(Nc1ccc(-c2ccc(-c3ccc(NC(=N)c4ccccn4)cc3O)o2)c(O)c1)c1ccccn1
18 | 1200 nM | 620 nM | N=C(Nc1ccc(-c2ccc(-c3ccc(NC(=N)c4ccccn4)cc3Br)o2)c(Br)c1)c1ccccn1
19 | 550 nM | 700 nM | CC(C)Oc1cc(NC(=N)c2ncccn2)ccc1-c1ccc(-c2ccc(NC(=N)c3ncccn3)cc2OC(C)C)o1
20 | 31000 nM | 5000 nM | CC(C)Oc1cc(NC(=N)c2cn(C)cn2)ccc1-c1ccc(-c2ccc(NC(=N)c3cn(C)cn3)cc2OC(C)C)o1
21 | 1400 nM | 170 nM | Cc1nc(C(=N)Nc2ccc(-c3ccc(-c4ccc(NC(=N)c5csc(C)n5)cc4OC(C)C)o3)c(OC(C)C)c2)cs1
22 | 20000 nM | 3700 nM | CC(C)Oc1cc(NC(=N)c2cnccn2)ccc1-c1ccc(-c2ccc(NC(=N)c3cnccn3)cc2OC(C)C)o1
23 | 16000 nM | 900 nM | CC(C)Oc1cc(NC(=N)c2ccc[nH]2)ccc1-c1ccc(-c2ccc(NC(=N)c3ccc[nH]3)cc2OC(C)C)o1
24 | > 100000 nM | > 10000 nM | N=C(Nc1ccc(-c2ccc(-c3ccc(NC(=N)c4cnccn4)cc3)o2)cc1)c1cnccn1
25 | 2500 nM | 590 nM | CC(C)Oc1cc(NC(=N)c2ccc(F)cn2)ccc1-c1ccc(-c2ccc(NC(=N)c3ccc(F)cn3)cc2OC(C)C)o1
26 | 680 nM | 45 nM | CC(C)Oc1cc(NC(=N)c2ccccn2)ccc1-c1ccc(-c2ccc(NC(=N)c3ccccn3)cc2OC(C)C)s1
